# KCNQ1 inh: inhibitors of human KCNQ1 channel, primary screen, cell-based, thallium flux, high-throughput; Potassium voltage-gated channel subfamily KQT member 1 (Homo sapiens), P51787; CHO-K1 KCNQ1, FluxOR thallium flux fluorescence; active compounds read high; B-score at 10 µM; 1.3% of 310,000 active; AID 2642, 2010;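 active means compounds whose thallium flux B-score, printed positive for inhibition, exceeds three library SD while starting fluorescence stays within three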;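 further: channel opened by potassium depolarization with thallium stimulus after 20 min compound exposure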
# KCNK9 inh: KCNK9 potassium channel inhibitors, primary screen, HEK293 cells, thallium flux. 1.2% of 310,000 active. B-score at 10 µM. FluxOR thallium flux fluorescence; active compounds read low;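 active means ratio B-score over 3 SD below the library mean, with starting fluorescence within 5 SD of its mean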;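 further: negative B-score means less thallium flux so channel inhibition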
# hERG protect: hERG rescue from dofetilide block, primary screen, cell-based, CHO-hERG, FluxOR thallium flux, dofetilide IC70. Voltage-gated inwardly rectifying potassium channel KCNH2 (Homo sapiens), Q12809. dofetilide IC70 present. activation (rescue from dofetilide block), less the hit threshold, % at 10 µM. 0.51% of 310,000 active;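 active means activation above the mean of controls blocked by dofetilide plus 5 SD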;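 further: thallium influx through hERG after potassium depolarization seen as dye fluorescence rise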
# KCNK3 block: human KCNK3 channel inhibitors, primary screen, CHO cells, FluxOR thallium flux, B-score | 0.84% of 340,000 active | FluxOR fluorescence; active compounds read low | Potassium channel subfamily K member 3 (Homo sapiens), O14649 | B-score at 10 µM;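 active means B-score under library mean minus 4 SD, starting fluorescence ratio at most library mean plus 5 SD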;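 further: more negative B-score means stronger inhibition of thallium flux through KCNK3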
# KCNQ1 act: potentiators or activators of KCNQ1 channel, primary screen, cell-based, thallium flux, high-throughput | CHO-K1 KCNQ1, thallium flux FluxOR fluorescence; active compounds read high | AID 2648, 2010 | B-score at 10 µM | 0.35% of 310,000 active | Potassium voltage-gated channel subfamily KQT member 1 (Homo sapiens), P51787;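 active means fluorescence ratio B-score, a plate-corrected score, at least three library SD, with initial intensity B-score within 5 SD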
#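 Assay system: CHO-K1 cells stably expressing KCNQ1. Medium: assay buffer for compound exposure, DMSO matched across wells. Timing: 37 °C overnight plating, 90-min dark dye load, 20-min compound pretreatment. Signal: kinetic FluxOR fluorescence, 10 s baseline plus 110 s post-stimulus.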
# Kir21 block: inhibitors of mouse Kir2.1 inward-rectifier potassium channel; Inward rectifier potassium channel 2 (Mus musculus), P35561; HEK293-Kir2.1, FluxOR thallium flux fluorescence; active compounds read low; B-score at 10 µM; 0.85% of 310,000 active; AID 1672, 2009;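 active means fluorescence ratio B-score at or below minus 3 SD of library scores, with starting-brightness B-score within 2 SD, cut at about -4.2 in these data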;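 further: channel flux triggered by added potassium and thallium sulfate stimulus; B-score of peak minus minimum fluorescence over baseline after thallium stimulus; more negative B-score means stronger Kir2.1 block with less thallium influx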
# Target sequence (P35561 whole entry, looked up): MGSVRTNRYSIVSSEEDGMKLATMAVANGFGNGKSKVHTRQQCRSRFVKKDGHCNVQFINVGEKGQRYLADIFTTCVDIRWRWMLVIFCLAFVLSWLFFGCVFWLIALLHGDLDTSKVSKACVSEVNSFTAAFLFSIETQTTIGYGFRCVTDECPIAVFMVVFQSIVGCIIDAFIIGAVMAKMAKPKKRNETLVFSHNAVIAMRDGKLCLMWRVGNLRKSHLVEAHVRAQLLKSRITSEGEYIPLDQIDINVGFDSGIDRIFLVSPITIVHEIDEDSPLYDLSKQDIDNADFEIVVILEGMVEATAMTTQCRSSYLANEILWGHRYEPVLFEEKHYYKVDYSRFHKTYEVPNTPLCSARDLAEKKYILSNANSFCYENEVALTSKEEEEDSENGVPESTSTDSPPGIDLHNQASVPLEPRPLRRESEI
# KCNK9 inh conf: KCNK9 potassium channel inhibitors, confirmation, HEK293 cells, thallium flux, duplicate. shares compounds with KCNK9 inh. FluxOR thallium flux fluorescence. inhibition, % at 10 µM. 43% of 4,900 active;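 active means thallium signal inhibited by more than 5 SD of the compound-free buffer control wells, on both duplicate plates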;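 further: 0% = assay buffer control wells without compound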
# Kir21 sel: mouse Kir2.1 channel inhibition, confirmation, selectivity assay for KCNK9 modulator project, cell-based, HEK293, thallium flux | AID 492993, 2010 | inhibition, % at 10 µM | Kir2.1 cells, FluxOR thallium flux fluorescence | 4% of 4,900 active | shares compounds with KCNK9 inh;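 active means thallium signal drop more than 5 SD beyond the mean of the no-compound control wells, seen in both duplicate plates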;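 further: signal is fluorescence rise after thallium addition divided by baseline fluorescence; plate controls were assay buffer only for no effect and full block by chlorpromazine control for full effect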
# KCNK9 uninduced: thallium flux in non-induced HEK293 cells, confirmation, counter-screen for KCNK9 inhibitor project, cell-based, second counter screen, non-induced KCNK9-HEK293; shares compounds with KCNK9 inh; FluxOR thallium flux; inhibition, % at 10 µM; 40% of 4,900 active; AID 492997, 2010;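 active means thallium signal drop beyond 5 SD of the untreated control mean, on both duplicate plates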;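 further: plate controls were buffer only IC0 wells for no effect and SID17386958 at its maximal inhibitory level for full effect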
# * = called active by the depositor; i = inactive; x = not tested or not shown. Only some compounds are listed: those with a hit (about 3.7% of all), similar ones and a draw of the others.
SMILES,KCNQ1 inh,KCNK9 inh,hERG protect,KCNK3 block,KCNQ1 act,Kir21 block,KCNK9 inh conf,Kir21 sel,KCNK9 uninduced
Cc1ccc(O)c(C(=O)c2cc(C(=O)NCc3ccccc3)c(=O)n(Cc3ccccc3)c2)c1,i,-10*,-5,i,i,-0.73,38%*,i,46%*
Cc1cc(C)cc(N2C(=O)/C(=C\c3ccc(N4CCN(C)CC4)o3)C(=O)NC2=S)c1,10*,-9.1*,-30,i,i,-7.1,55%*,34%*,70%*
COc1ccc(CN2CCCC(C(=O)c3ccc(Cl)cc3)C2)c(OC)c1 (centres undefined),i,i,-12,i,i,-5.2*,i,i,i
CC1([N+](=O)[O-])COP(=O)(NCc2cccnc2)OC1 (centres undefined),x,x,x,i,x,x,x,x,x
Cc1cc(O)c(CN2CC=C(c3ccccc3)CC2)cc1C(C)C,i,i,-9,i,i,1.3,i,i,i
COc1cccc(NP(=O)(Oc2ccccc2Cl)Oc2ccccc2Cl)c1,i,-10*,-2,i,i,0,38%*,i,38%*
O=C(c1cccc(Cl)c1)C1CCCN(Cc2cccc3cnccc23)C1 (centres undefined),i,i,-11,i,i,-2.1,x,x,x
COc1ccccc1OCC(=O)N1CCCC(N2CCN(c3ccc(F)cc3)CC2)C1 (centres undefined),i,i,-4,i,i,-1.8,i,i,i
COCc1ccc(CN2CCCC(C(=O)c3sccc3C)C2)o1 (centres undefined),i,i,-7,i,i,0.11,i,i,i
CC(C)Oc1cccc(C(=O)C2CCCN(Cc3ccon3)C2)c1 (centres undefined),i,i,-14,i,i,0.05,x,x,x
CC(C)n1c(=O)c(C=Nc2cccc([N+](=O)[O-])c2)c(O)n(CCc2ccccc2)c1=O,i,i,-7,i,i,-2.1,i,i,i
O=NN1CCCCC1,x,x,x,i,x,x,x,x,x
O=C(c1ccc2c(c1)OCO2)C1CCCN(Cc2ccc(F)c(F)c2)C1 (centres undefined),i,i,-13,i,i,-0.24,x,x,x
CC(=O)O/C(=C1\CC2C3CC=C4CC(OC(C)=O)CCC4(C)C3CCC2(C)C1=O)C(F)(F)F (centres undefined),x,x,x,i,x,x,x,x,x
NCC(O)c1cc(O)c(O)cc1F (centres undefined),x,x,x,i,x,x,x,x,x
Fc1ccc(C(OCCN2CCCC2)c2ccc(F)cc2)cc1,i,i,-1,i,i,-2.9,x,x,x
CC(C)(C#CC(=O)O)OOC(c1ccccc1)(c1ccccc1)c1ccccc1,i,i,-13,i,i,0.46,i,i,i
O=C(CNC(=O)c1ccccc1Cl)Nc1ccc(Br)cc1C(=O)c1ccccc1,i,i,-5,i,i,0.07,x,x,x
CC(C)c1ccc(-n2c(O)c(C=NCCN3CCNCC3)c(=O)[nH]c2=S)cc1,i,i,-2,i,i,-1.2,x,x,x
CCCCCCn1c(=O)c(C(=O)Nc2c(C)n(C)n(-c3ccccc3)c2=O)c(O)c2ccccc21,i,i,-18,i,i,-0.01,i,i,i
